Laboratory results published in ChEMBL document CHEMBL1126018, “Syntheses and 5-HT2 antagonist activity of bicyclic 1,2,4-triazol-3(2H)-one and 1,3,5-triazine-2,4(3H)-dione derivatives” (J Med Chem, 1992).

Columns and labels:
[1] = target: Serotonin 2 (5-HT2) receptor (Rattus norvegicus, UniProt P30994+P08909+P14842); assay: In vitro antagonistic activity tested against the contraction induced by 5-HT through 5-hydroxytryptamine 2 receptor in rat thoracic aortic strips; type: functional
[2] = target: T1, Serotonin 2 (5-HT2) receptor (Rattus norvegicus) (UniProt P30994+P08909+P14842); assay: In vivo inhibitory activity of 10 mg/kg compound in rats against elevation of BP caused by 5-HT (300 ug/kg, iv) through 5-hydroxytryptamine 2 receptor 1 hr after oral administration; type: functional, organism-based; parameters: dose 10 mg/kg
T1 sequence (P08909 whole entry, looked up): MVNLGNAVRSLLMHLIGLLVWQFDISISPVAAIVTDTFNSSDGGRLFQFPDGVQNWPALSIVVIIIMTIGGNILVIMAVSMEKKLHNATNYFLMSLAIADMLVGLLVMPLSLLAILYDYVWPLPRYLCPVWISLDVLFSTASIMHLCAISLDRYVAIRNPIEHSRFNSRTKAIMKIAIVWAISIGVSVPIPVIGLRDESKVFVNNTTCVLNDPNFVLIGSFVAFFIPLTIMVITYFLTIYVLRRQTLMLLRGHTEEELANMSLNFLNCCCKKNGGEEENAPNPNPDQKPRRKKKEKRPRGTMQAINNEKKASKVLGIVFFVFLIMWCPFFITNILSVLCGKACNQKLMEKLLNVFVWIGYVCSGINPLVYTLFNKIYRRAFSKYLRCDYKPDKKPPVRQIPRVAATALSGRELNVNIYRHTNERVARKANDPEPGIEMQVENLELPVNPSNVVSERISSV
T1 sequence (P14842 whole entry, looked up): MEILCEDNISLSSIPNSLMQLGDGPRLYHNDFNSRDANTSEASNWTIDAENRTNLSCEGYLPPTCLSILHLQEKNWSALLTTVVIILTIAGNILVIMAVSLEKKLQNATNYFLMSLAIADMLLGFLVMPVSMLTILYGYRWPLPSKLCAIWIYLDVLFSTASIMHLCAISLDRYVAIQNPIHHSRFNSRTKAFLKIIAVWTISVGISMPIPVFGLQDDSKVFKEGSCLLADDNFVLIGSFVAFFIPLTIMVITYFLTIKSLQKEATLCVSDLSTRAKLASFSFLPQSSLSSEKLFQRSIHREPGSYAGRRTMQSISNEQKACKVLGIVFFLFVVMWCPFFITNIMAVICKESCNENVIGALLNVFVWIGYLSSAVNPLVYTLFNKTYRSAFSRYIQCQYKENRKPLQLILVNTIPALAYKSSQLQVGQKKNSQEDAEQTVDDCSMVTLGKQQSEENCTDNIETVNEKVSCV
T1 sequence (P30994 whole entry, looked up): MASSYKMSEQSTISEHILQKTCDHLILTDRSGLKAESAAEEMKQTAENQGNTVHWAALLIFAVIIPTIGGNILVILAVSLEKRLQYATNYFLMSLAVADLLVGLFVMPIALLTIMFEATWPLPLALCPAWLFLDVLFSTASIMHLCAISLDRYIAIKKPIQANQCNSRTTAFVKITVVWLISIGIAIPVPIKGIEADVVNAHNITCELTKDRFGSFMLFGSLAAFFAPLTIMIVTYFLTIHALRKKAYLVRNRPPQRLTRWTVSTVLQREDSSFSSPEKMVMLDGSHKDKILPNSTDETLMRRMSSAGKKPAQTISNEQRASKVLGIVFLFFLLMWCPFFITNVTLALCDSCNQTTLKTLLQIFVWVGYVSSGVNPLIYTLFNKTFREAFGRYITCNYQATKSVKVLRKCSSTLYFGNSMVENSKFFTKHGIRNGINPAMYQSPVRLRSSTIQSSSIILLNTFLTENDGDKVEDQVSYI
Summary of the method: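 Male SD rats anesthetized with urethane (1 g/kg ip) plus alpha-chloralose (80 mg/kg ip). Carotid arterial catheter to a pressure transducer, venous catheter for injection. After oral drug or vehicle, 5-HT 300 μg/kg iv. The pressor phase following the brief hypotensive phase was measured and expressed as % inhibition, mean ± SEM.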

[3] = target: T2, Adrenergic receptor alpha-1 (Rattus norvegicus, UniProt P15823+P23944+P43140); assay: In vitro antagonistic activity against the contraction induced by phenylephrine through alpha-1 receptor in rat thoracic aortic strips; type: functional
T2 sequence (P15823 whole entry): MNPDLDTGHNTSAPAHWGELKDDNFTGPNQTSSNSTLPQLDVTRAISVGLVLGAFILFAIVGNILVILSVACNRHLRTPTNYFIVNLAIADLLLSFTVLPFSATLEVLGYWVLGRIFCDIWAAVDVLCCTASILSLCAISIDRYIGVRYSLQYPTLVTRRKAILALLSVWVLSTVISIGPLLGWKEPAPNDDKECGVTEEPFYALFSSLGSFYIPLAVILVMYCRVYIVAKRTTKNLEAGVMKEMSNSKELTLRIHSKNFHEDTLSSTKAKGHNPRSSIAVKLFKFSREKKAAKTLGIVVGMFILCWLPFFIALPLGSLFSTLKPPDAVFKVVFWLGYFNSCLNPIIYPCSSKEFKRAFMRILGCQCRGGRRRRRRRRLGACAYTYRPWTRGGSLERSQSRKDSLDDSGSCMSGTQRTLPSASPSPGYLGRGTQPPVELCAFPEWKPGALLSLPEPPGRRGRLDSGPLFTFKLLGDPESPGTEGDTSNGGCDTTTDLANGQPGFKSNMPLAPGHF
T2 sequence (P23944 whole entry): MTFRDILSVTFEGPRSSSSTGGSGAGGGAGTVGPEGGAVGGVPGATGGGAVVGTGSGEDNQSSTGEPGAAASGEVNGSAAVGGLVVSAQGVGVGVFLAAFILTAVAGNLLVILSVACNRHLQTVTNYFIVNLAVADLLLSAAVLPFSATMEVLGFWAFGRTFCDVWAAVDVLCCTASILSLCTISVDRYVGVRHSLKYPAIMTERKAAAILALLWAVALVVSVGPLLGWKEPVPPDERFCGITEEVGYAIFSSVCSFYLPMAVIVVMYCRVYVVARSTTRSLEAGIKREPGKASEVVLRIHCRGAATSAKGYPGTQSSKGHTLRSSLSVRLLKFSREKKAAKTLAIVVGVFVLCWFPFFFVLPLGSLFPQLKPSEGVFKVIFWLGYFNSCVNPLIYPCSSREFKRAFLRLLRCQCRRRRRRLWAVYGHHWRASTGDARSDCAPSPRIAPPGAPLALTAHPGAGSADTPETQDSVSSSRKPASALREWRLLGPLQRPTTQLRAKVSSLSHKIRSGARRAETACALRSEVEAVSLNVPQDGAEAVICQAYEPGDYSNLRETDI
T2 sequence (P43140 whole entry): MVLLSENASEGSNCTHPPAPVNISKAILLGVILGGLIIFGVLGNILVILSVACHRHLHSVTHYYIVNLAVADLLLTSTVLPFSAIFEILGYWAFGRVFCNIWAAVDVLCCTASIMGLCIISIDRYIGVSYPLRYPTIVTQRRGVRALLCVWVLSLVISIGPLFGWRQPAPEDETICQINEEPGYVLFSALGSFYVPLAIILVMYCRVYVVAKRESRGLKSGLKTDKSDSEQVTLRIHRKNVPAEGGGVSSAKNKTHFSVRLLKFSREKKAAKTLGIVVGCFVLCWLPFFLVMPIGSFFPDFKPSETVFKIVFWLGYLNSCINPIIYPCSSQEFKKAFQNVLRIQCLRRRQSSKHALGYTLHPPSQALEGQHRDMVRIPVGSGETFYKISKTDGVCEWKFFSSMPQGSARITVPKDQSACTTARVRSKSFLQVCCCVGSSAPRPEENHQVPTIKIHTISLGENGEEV
Summary of the method: (§1)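 Rat thoracic aortic strips, isometric tension; equilibrated 120 min, primed with 60 mM KCl. Cumulative phenylephrine (0.01-10 μM) curve, wash, 1 h later second cumulative curve with test drug present. pA2 from the concentration-response curves where blockade is competitive (otherwise noncompetitive); single determination.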

[4] = target: T3, Adrenergic receptor alpha-1 (Rattus norvegicus) (UniProt P15823+P23944+P43140); assay: In vivo inhibitory activity in rats against elevation of blood pressure caused by phenylephrine (30 ug/kg, iv) through Alpha-1 adrenergic receptor, after 1 hr oral administration at dose of 10 mg/kg; type: functional, organism-based; parameters: dose 10 mg/kg
Summary of the method: (§2)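 Male SD rats under urethane (1 g/kg ip) and alpha-chloralose (80 mg/kg ip). Blood pressure recorded via carotid catheter and transducer, iv dosing via venous catheter. After oral drug or vehicle, phenylephrine 30 μg/kg iv. The pressor rise was expressed as % inhibition, mean ± SEM.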

[5] = target: T2, Adrenergic receptor alpha-1; assay: In vitro antagonistic activity tested against the contraction induced by phenylephrine through Alpha-1 adrenergic receptor in rat thoracic aortic strips; type: functional; summary of the method: as §1
[6] = target: T3, Adrenergic receptor alpha-1 (Rattus norvegicus); assay: In vivo inhibitory activity in rats against elevation of blood pressure caused by phenylephrine (30 ug/kg, iv) through alpha-1 receptor after 1 hr of oral administration at the dose of 10 mg/kg; type: functional, organism-based; parameters: dose 10 mg/kg; summary of the method: as §2
[7] = target: T1, Serotonin 2 (5-HT2) receptor (Rattus norvegicus); assay: In vitro antagonistic activity against the contraction induced by 5-HT through 5-hydroxytryptamine 2 receptor in rat thoracic aortic strips; NC=non competitive antagonism; type: functional; conditions: filed as antagonist
Summary of the method: as §1, with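 “5-HT (0.1-100” for “phenylephrine (0.01-10”, “cumulative 5-HT” for “cumulative”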

[8] = target: T3, Adrenergic receptor alpha-1 (Rattus norvegicus); assay: In vitro antagonistic activity against the contraction induced by phenylephrine through Alpha-1 adrenergic receptor in rat thoracic aortic strips; NC = non-competitive inhibition; type: functional; summary of the method: as §1

SMILES: O=c1nc2n(c(=O)n1CCN1CCC(=C(c3ccc(F)cc3)c3ccc(F)cc3)CC1)CCC2
- pA2 [1]: 8.3
- inhibition [2]: 83%
- pA2 [3]: 6.8
- inhibition [4]: 8%

SMILES: O=c1n(CCN2CCC(=C(c3ccccc3)c3ccc(F)cc3)CC2)nc2n1CCCCC2
- pA2 [1]: 7.3
- inhibition [2]: 84%
- inhibition [4]: 7%
- pA2 [5]: 6.4

SMILES: O=c1nc2n(c(=O)n1CCN1CCC(=C(c3ccc(F)cc3)c3ccc(F)cc3)CC1)CCCC2
- pA2 [1]: 8.3
- inhibition [2]: 93%
- pA2 [3]: 6.8
- inhibition [6]: 12%

SMILES: O=C(c1ccc(F)cc1)C1CCN(CCn2nc3n(c2=O)CCOC3)CC1
- pA2 [1]: 7.4
- inhibition [2]: 62%
- inhibition [4]: 36%
- pA2 [5]: 6.3

SMILES: O=c1n(CCN2CCC(=C(c3ccc(F)cc3)c3ccc(F)cc3)CC2)nc2n1CCOC2
- pA2 [1]: 7.2
- inhibition [2]: 60%
- inhibition [4]: 10%
- pA2 [5]: 6.6

SMILES: O=c1n(CCN2CCC(=C(c3ccccc3)c3ccccc3)CC2)nc2n1CCCCC2
- pA2 [1]: 7
- inhibition [2]: 42%
- inhibition [4]: 3%
- pA2 [5]: < 6

SMILES: O=c1nc2sccn2c(=O)n1CCN1CCC(=C(c2ccc(F)cc2)c2ccc(F)cc2)CC1
- pA2 [1]: 7.1
- inhibition [2]: 93%
- inhibition [4]: 20%
- pA2 [5]: < 6

SMILES: O=C(c1ccc(F)cc1)C1(O)CCN(CCn2c(=O)nc3n(c2=O)CCCC3)CC1
- pA2 [1]: 6.7
- inhibition [2]: 83%
- inhibition [4]: 20%
- pA2 [5]: 7.2

SMILES: O=C(c1ccc(F)cc1)C1CCN(CCn2c(=O)nc3ccccn3c2=O)CC1
- pA2 [1]: 8.1
- pA2 [5]: 7.5

SMILES: O=C(c1ccc(F)cc1)C1CCN(CCCn2nc3n(c2=O)CCCC3)CC1
- pA2 [1]: 7.7
- pA2 [5]: 7.8

SMILES: O=C(c1ccc(F)cc1)C1CCN(CCn2nc3n(c2=O)CCCC3)CC1c1ccc(F)cc1 (configuration not stated)
- pA2 [1]: 6.8
- inhibition [2]: 90%
- inhibition [4]: 15%
- pA2 [5]: 6.8

SMILES: O=C(c1ccc(F)cc1)C1CCN(CCCn2nc3n(c2=O)CCCCC3)CC1
- pA2 [7]: Non-competitive antagonist
- pA2 [8]: Non-competitive inhibition

SMILES: O=C(c1ccc(F)cc1)C1CCN(CCn2nc3n(c2=O)CCCC3)CC1
- pA2 [1]: 7.4
- inhibition [2]: 91%
- inhibition [4]: 32%
- pA2 [5]: < 6

SMILES: O=c1n(CCN2CCC(=C(c3ccc(F)cc3)c3ccc(F)cc3)CC2)nc2n1CCSC2
- pA2 [1]: 7.8
- inhibition [2]: 67%
- inhibition [4]: 4%
- pA2 [5]: 7.5

SMILES: O=c1n(CCN2CCC(=C(c3ccc(F)cc3)c3ccc(F)cc3)CC2)nc2n1CCCCC2
- pA2 [1]: 8.5
- inhibition [2]: 90%
- pA2 [3]: 7
- inhibition [6]: 3%

SMILES: O=C(c1ccc(F)cc1)C1CCN(CCCn2c(=O)nc3n(c2=O)CCCC3)CC1
- pA2 [1]: 6.5
- inhibition [2]: 78%
- inhibition [4]: 53%
- pA2 [5]: 7.3

SMILES: N#CC(=C1CCN(CCn2nc3n(c2=O)CCCC3)CC1)c1ccc(F)cc1
- pA2 [1]: 6.7
- inhibition [2]: 32%
- inhibition [4]: 2%
- pA2 [5]: 6.3

SMILES: O=c1n(CCN2CCC(=C(c3ccc(F)cc3)c3ccc(F)cc3)CC2)nc2n1CCCO2
- inhibition [2]: 89%
- inhibition [4]: 16%
- pA2 [5]: 7.8

SMILES: O=C(c1ccc(F)cc1)C1CCN(CCn2c(=O)nc3sccn3c2=O)CC1
- pA2 [1]: 7.9
- inhibition [2]: 79%
- pA2 [8]: Non-competitive inhibition
- inhibition [4]: 50%

SMILES: O=C(c1ccc(F)cc1)C1CCN(CCn2c(=O)nc3n(c2=O)CCC3)CC1
- pA2 [1]: 7.3
- inhibition [2]: 67%
- inhibition [4]: 23%
- pA2 [5]: 7.1

SMILES: O=c1n(CCN2CCC(=C(c3ccc(F)cc3)c3ccc(F)cc3)CC2)nc2n1CCC2
- pA2 [1]: 7.1
- inhibition [2]: 74%
- pA2 [3]: 6.9
- inhibition [6]: 6%

SMILES: O=C(c1ccc(F)cc1)C1(O)CCN(CCCn2nc3n(c2=O)CCCCC3)CC1
- pA2 [1]: 7.3
- inhibition [2]: 72%
- pA2 [5]: 7.6

SMILES: O=C(c1ccc(F)cc1)C1CCN(CCn2nc3n(c2=O)CCCCC3)CC1
- pA2 [7]: Non-competitive antagonist
- pA2 [8]: Non-competitive inhibition

SMILES: O=C(c1ccc(F)cc1)C1CCN(CCn2c(=O)nc3n(c2=O)CCCCC3)CC1
- pA2 [1]: 7.8
- inhibition [2]: 78%
- inhibition [4]: 15%
- pA2 [5]: 6.9

SMILES: O=C(c1ccc(F)cc1)C1CCN(CCn2nc3n(c2=O)CCC3)CC1
- pA2 [1]: 6.8
- inhibition [2]: 65%
- inhibition [4]: 36%
- pA2 [5]: 6.4

SMILES: COc1ccc(C(=C2CCN(CCn3nc4n(c3=O)CCCC4)CC2)c2ccc(OC)cc2)cc1
- pA2 [1]: 6.8
- inhibition [2]: 41%
- pA2 [3]: 7.2
- inhibition [6]: 4%

SMILES: O=C(c1ccc(F)cc1)C1(c2ccc(F)cc2)CCN(CCn2nc3n(c2=O)CCCC3)CC1
- pA2 [1]: 6
- inhibition [2]: 11%
- inhibition [4]: 6%
- pA2 [5]: < 6

SMILES: O=C(c1ccc(F)cc1)C1(O)CCN(CCn2nc3n(c2=O)CCCC3)CC1
- pA2 [1]: 6.8
- inhibition [2]: 85%
- inhibition [4]: 15%
- pA2 [5]: 7
